Measured values: ChEMBL document CHEMBL2177066, “Opioid activity profiles of oversimplified peptides lacking in the protonable N-terminus” (J Med Chem, 2012)
pIC50, pKi: −log10 of the molar value. Where a SMILES comes first, the peptide text is derived from it. [ ]: non-standard residue; d: D form.

Tests used:
[1] = target: Kappa-type opioid receptor (Homo sapiens, UniProt P41145); assay: Displacement of [3H]U69,593 from human KOR expressed in HEK293 cells after 90 mins by liquid scintillation counting; type: cell-based
Sequence of Kappa-type opioid receptor (P41145 whole entry): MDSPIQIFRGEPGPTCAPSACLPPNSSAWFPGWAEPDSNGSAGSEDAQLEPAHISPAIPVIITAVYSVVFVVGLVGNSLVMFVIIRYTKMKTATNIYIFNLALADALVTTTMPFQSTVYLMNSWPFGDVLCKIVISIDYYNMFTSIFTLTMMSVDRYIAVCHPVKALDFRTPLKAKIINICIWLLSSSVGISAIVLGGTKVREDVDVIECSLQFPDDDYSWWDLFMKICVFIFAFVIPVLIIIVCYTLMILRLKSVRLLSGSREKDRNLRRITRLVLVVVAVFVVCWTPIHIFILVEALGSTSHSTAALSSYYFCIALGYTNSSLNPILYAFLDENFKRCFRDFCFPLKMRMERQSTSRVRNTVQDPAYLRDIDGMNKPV
Outline: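 Membranes from HEK-293 cells expressing human KOR incubated 90 min at 25 °C in 100 mM Tris-HCl with 0.3% BSA, with [3H]U69,593 at 2 nM. Nonspecific binding defined with 10 μM U50,488. Filtered on polyethylenimine-presoaked GF/C filters, washed with ice-cold 50 mM Tris-HCl pH 7.4, then scintillation counted. Run in triplicate, ≥3 experiments. Ki from IC50 by Cheng–Prusoff.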

[2] = target: Delta-type opioid receptor (Homo sapiens, UniProt P41143); assay: Displacement of [3H]diprenorphine from human DOR expressed in HEK293 cells after 90 mins by liquid scintillation counting; type: cell-based
Sequence of Delta-type opioid receptor (P41143 whole entry): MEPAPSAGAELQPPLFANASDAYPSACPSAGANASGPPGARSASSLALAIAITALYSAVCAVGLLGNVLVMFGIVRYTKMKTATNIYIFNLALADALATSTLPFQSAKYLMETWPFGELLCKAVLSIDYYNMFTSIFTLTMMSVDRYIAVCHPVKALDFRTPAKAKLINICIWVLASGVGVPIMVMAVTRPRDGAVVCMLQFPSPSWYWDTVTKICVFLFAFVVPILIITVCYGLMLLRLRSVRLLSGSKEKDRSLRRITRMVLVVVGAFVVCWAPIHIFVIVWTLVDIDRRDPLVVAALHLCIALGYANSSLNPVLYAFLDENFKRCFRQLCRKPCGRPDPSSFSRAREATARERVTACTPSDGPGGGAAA

[3] = target: T1, Mu-type opioid receptor (Homo sapiens, UniProt P35372); assay: biochemical
T1 sequence (P35372 whole entry): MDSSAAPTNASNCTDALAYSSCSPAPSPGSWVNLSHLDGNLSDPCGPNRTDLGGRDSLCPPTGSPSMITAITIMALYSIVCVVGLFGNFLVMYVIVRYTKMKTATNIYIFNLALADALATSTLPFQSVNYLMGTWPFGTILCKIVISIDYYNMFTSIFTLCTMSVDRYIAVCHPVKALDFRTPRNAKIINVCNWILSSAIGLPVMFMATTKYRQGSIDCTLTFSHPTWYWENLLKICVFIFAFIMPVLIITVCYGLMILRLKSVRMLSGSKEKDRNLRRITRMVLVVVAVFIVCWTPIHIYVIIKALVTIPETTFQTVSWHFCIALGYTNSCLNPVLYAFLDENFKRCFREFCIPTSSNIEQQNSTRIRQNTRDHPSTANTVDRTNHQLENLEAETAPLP

[4] = target: T1, Mu-type opioid receptor; type: functional, cell-based, HEK293
[5] = target: T1, Mu-type opioid receptor; assay: Partial agonist activity at human MOR expressed in HEK293 cells assessed as inhibition of forskolin-induced cAMP accumulation after 15 mins by cAMP EIA; type: functional, cell-based
Outline: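 Whole HEK-293 cells stably expressing MOR, grown in MEM/10% FBS and plated at 85–95% confluence. Cells washed, placed in serum-free medium with 0.5 mM IBMX, and given 10 μM forskolin ± compound (0.01 nM–100 μM) for 15 min at 37 °C. Lysed in 0.1 N HCl; cAMP in supernatant measured by EIA. Triplicates averaged for IC50 and Emax (% vehicle), 5–6 independent experiments.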

Row | Structure (SMILES) | pKi [1] | pKi [2] | pKi [3] | pIC50 [5] | pIC50 [4]
1 | CC(=O)N[C@H](CCCCN)C(=O)N[C@@H](Cc1ccccc1)C(=O)NCC(N)=O | < 4.00 | < 4.00 | < 4.00 |  | 
2 | CC(=O)N[C@H](CCCNC(=N)N)C(=O)N[C@@H](Cc1ccccc1)C(N)=O | < 4.00 | < 4.00 | < 4.00 |  | 
3 | CC(=O)N[C@H](CCCCN)C(=O)N[C@@H](Cc1ccccc1)C(N)=O | < 4.00 | < 4.00 | < 4.00 |  | 
4 | NC(=O)[C@H]1CC(=O)NCCC(=O)N[C@H](Cc2c[nH]c3ccccc23)C(=O)N[C@@H](Cc2ccccc2)C(=O)N1 | < 4.00 | < 4.00 | 8.23 |  | 7.43
5 | CC(=O)N[C@H](Cc1cnc[nH]1)C(=O)N[C@@H](Cc1ccccc1)C(N)=O | < 4.00 | < 4.00 | < 4.00 |  | 
6 | CC(=O)N[C@H](CCCNC(=N)N)C(=O)N[C@@H](Cc1ccccc1)C(=O)NCC(N)=O | < 4.00 | < 4.00 | < 4.00 |  | 

Second part, led by results:

Row | pKi [1] | pKi [2] | pKi [3] | pIC50 [5] | Structure (SMILES) | pIC50 [4]
7 | < 4.00 | < 4.00 | < 4.00 |  | CC(=O)N[C@H](Cc1cnc[nH]1)C(=O)N[C@@H](Cc1ccccc1)C(=O)NCC(N)=O | 
8 | < 4.00 | 7.62 | 7.81 |  | CC(=O)N[C@H](Cc1c[nH]c2ccccc12)C(=O)N[C@@H](Cc1ccccc1)C(N)=O (Ac-[dW]-Phe-NH2) | < 4.00
9 | 4.48 | 7.92 | 4.13 |  | CC(=O)N[C@@H](Cc1c[nH]c2ccccc12)C(=O)N[C@@H](Cc1ccccc1)C(=O)NCC(N)=O (Ac-Trp-Phe-Gly-NH2) | 
10 | < 4.00 | < 4.00 | 8.25 | 6.70 | CC(=O)N[C@H](Cc1c[nH]c2ccccc12)C(=O)N[C@@H](Cc1ccccc1)C(=O)NCC(N)=O (Ac-[dW]-Phe-Gly-NH2) | 
